Tests used:
Mus musculus [1] = experiment: In vivo induction of hypothermia in mice following 150 mg/Kg i.p.; type: functional
Mus musculus [2] = experiment: Inhibition of t-BHP (tert-butyl-hydro-peroxide) induced toxicity in mice following 150 mg/Kg i.p.; type: functional
In short: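 Male NMRI mice (30–35 g) pretreated ip with 150 mg/kg in 0.2 mL saline/Tween, 30 min before icv injection of 70% t-BHP (22 mg/kg/μl). Lethality checked at 1, 2, 5, 24 h; value is percentage survival at 2 h versus t-BHP-only group; n = 10 per group.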

Row | Compound | Hypothermic effect (Mus musculus [1]) | Neuroprotection (Mus musculus [2]) [%]
1 | CC(C)(C)/[N+]([O-])=C/c1c[nH]c(-c2ccccc2)n1 | 0.33 °C | 78
2 | CC(C)(C)/[N+]([O-])=C/c1c[nH]c(-c2ccc(C(F)(F)F)cc2)n1 | 2.16 °C | 80
3 | CC(C)(C)/[N+]([O-])=C/c1c[nH]c(-c2ccoc2)n1 | 0.78 °C | 30
4 | CC(C)(C)/[N+]([O-])=C/c1c[nH]c(-c2ccc(Cl)cc2)n1 | 1.32 °C | 89
5 | Cc1ccc(-c2nc(/C=[N+](\[O-])C(C)(C)C)c[nH]2)cc1 | 1.24 °C | 66
6 | CC(C)(C)/[N+]([O-])=C/c1c[nH]c(-c2ccsc2)n1 | 0.48 °C | 40
7 | CC(C)(C)/[N+]([O-])=C/c1ccccc1 | 0.9 °C | 57
8 | CC(C)(C)/[N+]([O-])=C/c1c[nH]c(-c2ccc(F)cc2)n1 | 2.01 °C | 67
9 | CC(C)(C)/[N+]([O-])=C/c1c[nH]c(-c2cccnc2)n1 | 0.75 °C | 0
10 | CC(C)(C)/[N+]([O-])=C/c1c[nH]c(-c2c[nH]cn2)n1 | 0.13 °C | 0
11 | Cn1cc(/C=[N+](\[O-])C(C)(C)C)nc1-c1ccccc1 | 0.3 °C | 50
12 | CC(C)(C)/[N+]([O-])=C/c1c[nH]c(-c2ccco2)n1 | 0.72 °C | 15
13 | CC(C)(C)/[N+]([O-])=C/c1c[nH]c(-c2cccc(Cl)c2)n1 | 1.66 °C | 89
14 | Cn1c(/C=[N+](\[O-])C(C)(C)C)cnc1-c1ccccc1 | 0.69 °C | 0
15 | CC(C)(C)/[N+]([O-])=C/c1nc(-c2ccccc2)c[nH]1 | 1.42 degrees C | 0
16 | CC(C)(C)/[N+]([O-])=C/c1c[nH]c(-c2nccs2)n1 | 0.38 °C | 0
17 | CC(C)(C)/[N+]([O-])=C/c1c[nH]c(-c2ccccc2Cl)n1 | 1.91 °C | 71
18 | CC(C)(C)/[N+]([O-])=C/c1c[nH]c(-c2ccncc2)n1 | 0.49 °C | 24
19 | CC(C)(C)/[N+]([O-])=C/c1c[nH]c(-c2ccc3ccccc3c2)n1 | 1.62 °C | 94
20 | COc1ccc(-c2nc(/C=[N+](\[O-])C(C)(C)C)c[nH]2)cc1 | 0.53 degrees C | 53
21 | CC(C)(C)/[N+]([O-])=C/c1c[nH]c(-c2ccccn2)n1 | 0.36 °C | 0
22 | CC(C)(C)/[N+]([O-])=C/c1c[nH]c(-c2cccc3ccccc23)n1 | 0.52 °C | 75
23 | CC(C)(C)/[N+]([O-])=C/c1c[nH]c(-c2ccc([N+](=O)[O-])cc2)n1 | 1.89 °C | 93
